Results as given in ChEMBL document CHEMBL1143557, “Discovery of a fluoroindolo[2,3-a]carbazole clinical candidate with broad spectrum antitumor activity in preclinical tumor models superior to the marketed oncology drug, CPT-11” (J Med Chem, 2005).

Assays:
P388 [1] = test: Ratio of IC50 of P388 cells to that of CPT45 cells; assay type: functional, Mus musculus
P388 [2] = test: Cytotoxic concentration against murine leukemia P388 cells; assay type: functional, cell-based, Mus musculus
DNA topoisomerase 1 = target: T1, DNA topoisomerase 1 (Homo sapiens, UniProt P11387); test: Topoisomerase I activity for single-strand breaks in the DNA substrate
T1 sequence (P11387 whole entry): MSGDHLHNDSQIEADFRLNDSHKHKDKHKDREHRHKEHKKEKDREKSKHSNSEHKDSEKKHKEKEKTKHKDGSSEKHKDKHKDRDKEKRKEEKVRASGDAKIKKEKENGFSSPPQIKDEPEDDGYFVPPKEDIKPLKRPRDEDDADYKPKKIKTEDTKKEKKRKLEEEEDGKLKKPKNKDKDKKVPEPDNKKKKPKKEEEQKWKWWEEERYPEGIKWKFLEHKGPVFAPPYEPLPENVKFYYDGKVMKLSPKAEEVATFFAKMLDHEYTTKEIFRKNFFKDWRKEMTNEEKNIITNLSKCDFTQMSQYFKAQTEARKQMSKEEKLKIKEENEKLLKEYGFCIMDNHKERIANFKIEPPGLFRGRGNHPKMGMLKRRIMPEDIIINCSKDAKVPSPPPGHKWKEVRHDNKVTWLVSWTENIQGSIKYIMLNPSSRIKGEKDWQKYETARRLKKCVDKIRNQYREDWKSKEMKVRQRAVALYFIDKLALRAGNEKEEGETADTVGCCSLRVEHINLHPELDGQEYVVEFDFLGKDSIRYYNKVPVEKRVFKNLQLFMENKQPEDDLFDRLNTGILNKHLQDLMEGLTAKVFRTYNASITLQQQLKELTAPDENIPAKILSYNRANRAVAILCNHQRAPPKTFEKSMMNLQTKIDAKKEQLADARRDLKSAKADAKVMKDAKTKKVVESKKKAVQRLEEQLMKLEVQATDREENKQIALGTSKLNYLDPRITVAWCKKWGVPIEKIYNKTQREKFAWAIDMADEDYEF
Summary of the method: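 Topo I-mediated DNA cleavage assay using covalently closed, supercoiled phage PM2 DNA as substrate; read-out is induction of single-strand breaks.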

HT-29 [3] = test: Optimal dose required for antitumor activity against HT-29 human colon carcinoma xenograft model when administered twice a day iv dosing every other day for five doses (2q2dx5,iv); assay type: functional
HT-29 [4] = test: Antitumor activity against HT-29 human colon carcinoma xenograft model; Activity expressed as no. of cures by total (8); assay type: functional
HT-29 [5] = test: In vivo antitumor activity against HT-29 human colon carcinoma xenograft model when administered iv, (1:1:8 cremophor: ethanol: water vehicle) expressed as optimal effect in LCK; assay type: functional
HT-29 [6] = test: Optimal dose required for antitumor activity against HT-29 human colon carcinoma xenograft model when administered once a day iv dosing every other day for five doses (q2dx5,iv); MTD=30 mg.kg/inj; assay type: functional
HT-29 [7] = test: Optimal dose required for antitumor activity against HT-29 human colon carcinoma xenograft model when administered once a day iv dosing every other day for five doses (q2dx5,iv); assay type: functional

Row | Compound | Ratio (P388 [1]) | IC50 (P388 [2]; Mus musculus, P388) [µM] | EC50 (DNA topoisomerase 1) [µM] | Optimal dose (HT-29 [3]) [mg.kg/inj] | No. of cures (HT-29 [4]) | Activity (HT-29 [5]) | Optimal dose (HT-29 [6]) [mg.kg/inj] | IC50 (P388 [2]; p388) [µM] | Optimal dose (HT-29 [7]) [mg.kg/inj]
1 | O=C1NC(=O)c2c1c1c3cc(F)c(F)cc3sc1c1c2c2cc(F)c(F)cc2n1C1OC(CF)C(O)C(O)C1O (centres undefined) | 119 | 0.052 | 1.5 | – | – | – | – | – | –
2 | O=C1NC(=O)c2c1c1c3cc(F)c(F)cc3sc1c1c2c2cc(F)c(F)cc2n1C1OC(CO)C(F)C(O)C1O (centres undefined) | >1658 | 0.003 | 0.04 | 11 | 2 | >2.3 | – | – | –
3 | O=C1NC(=O)c2c1c1c3ccc(F)cc3[nH]c1c1c2c2ccc(F)cc2n1C1OC(CO)C(F)C(O)C1O (centres undefined) | 59 | 0.003 | 0.2 | – | – | – | – | – | –
4 | O=C1NC(=O)c2c1c1c3cc(F)c(F)cc3[nH]c1c1c2c2cc(F)c(F)cc2n1C1OC(CO)C(F)C(O)C1O (centres undefined) | 500 | 0.004 | 0.75 | – | – | – | – | – | –
5 | O=C1NC(=O)c2c1c1c3cc(F)ccc3sc1c1c2c2cc(F)ccc2n1C1OC(CF)C(O)C(O)C1O (centres undefined) | 110 | 0.016 | 0.42 | – | – | – | – | – | –
6 | O=C1NC(=O)c2c1c1c3cc(F)ccc3[nH]c1c1c2c2cc(F)ccc2n1C1OC(CO)C(F)C(O)C1O (centres undefined) | 380 | 0.002 | 0.11 | – | 2 | 3.1 | 20 | – | –
7 | NCC1OC(n2c3cc(F)c(F)cc3c3c4c(c5c6cc(F)c(F)cc6[nH]c5c32)C(=O)NC4=O)C(O)C(O)C1(F)F (centres undefined) | 16 | 0.06 | 0.05 | – | – | – | – | – | –
8 | O=C1NC(=O)c2c1c1c3cc(F)c(F)cc3sc1c1c2c2cc(F)c(F)cc2n1C1OC(CO)C(F)(F)C(O)C1O (centres undefined) | 580 | 0.0004 | 0.5 | – | – | – | – | – | –
9 | O=C1NC(=O)c2c1c1c3cc(F)ccc3[nH]c1c1c2c2cc(F)ccc2n1C1OC(CF)C(O)C(O)C1O (stereo in doubt; 10) | 110 | – | 4.4 | – | – | – | – | 0.012 | –
10 | NCC1OC(n2c3ccc(F)cc3c3c4c(c5c6cc(F)ccc6[nH]c5c32)C(=O)NC4=O)C(O)C(O)C1F (centres undefined) | 37 | 0.014 | 0.07 | – | – | – | – | – | –
11 | O=C1NC(=O)c2c1c1c3cc(F)ccc3[nH]c1c1c2c2cc(F)ccc2n1C1OC(COF)C(F)C(O)C1O (centres undefined) | 450 | 0.004 | 0.41 | – | 0 | 1.6 | – | – | 13
12 | O=C1NC(=O)c2c1c1c3cc(F)c(F)cc3[nH]c1c1c2c2cc(F)c(F)cc2n1C1OC(CF)C(O)C(O)C1O (centres undefined) | 52 | 0.034 | 3 | – | – | – | – | – | –
13 | O=C1NC(=O)c2c1c1c3cc(F)ccc3[nH]c1c1c2c2cc(F)ccc2n1C1OC(CF)C(O)C(O)C1O (stereo in doubt; 6) | 98 | – | 0.48 | – | – | – | – | 0.05 | –
14 | O=C1NC(=O)c2c1c1c3cc(F)ccc3[nH]c1c1c2c2cc(F)ccc2n1C1OC(CO)C(O)C(O)C1O (centres undefined) | 183 | 0.018 | 0.24 | – | – | – | – | – | –
15 | O=C1NC(=O)c2c1c1c3cc(F)ccc3[nH]c1c1c2c2cc(F)ccc2n1C1OC(CO)C(F)(F)C(O)C1O (centres undefined) | 380 | 0.003 | 0.08 | – | – | – | – | – | –
